This is a sample that favours compounds with a hit; in the whole collection about 1.9% have one here.
PLC-gamma1 inh – PLC-gamma1 enzyme inhibitors, primary screen, biochemical, fluorescence, purified enzyme | 1-phosphatidylinositol 4,5-bisphosphate phosphodiesterase gamma-1 (Homo sapiens), P19174 | fluorogenic substrate | inhibition, % at 12.2 µM | 370,000 tested, 0.84% active; in the data active = inhibition above about 9.5%
Tb MetRS inh – T. brucei MetRS inhibitors, primary screen, biochemical, luminescence; methionyl-tRNA synthetase (Trypanosoma brucei brucei); purified T. brucei MetRS, ATP depletion, Kinase-Glo luminescence; inhibition, % at 11.9 µM; 360,000 tested, 0.4% active;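 active = inhibition above a per-plate cutoff of the control wells' mean inhibition plus 3 SD, cut at about 5.5% in these data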
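Measured by: Kinase-Glo luciferase luminescence reporting remaining unconsumed ATP. Material: purified T. brucei MetRS enzyme. Doses: 11.9 µM compound single dose, 0.9% DMSO. Medium: HEPES buffer containing pyrophosphatase, BSA, spermine, DTT. Times: 15 min preincubation, 2 h reaction, all 25 °C. Reagent: methionine, ATP and bulk E. coli tRNA.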
PLCb3 inh – human PLC-beta3 inhibitors, primary screen, biochemical, fluorescence; 1-phosphatidylinositol 4,5-bisphosphate phosphodiesterase beta-3 (Homo sapiens), Q01970; Purified PLC-beta3, fluorogenic substrate; inhibition, % at 12.2 µM; 370,000 tested, 0.18% active; AID 720704, 2013; in the data active = inhibition above about 11%
Target sequence (Q01970 whole entry, looked up): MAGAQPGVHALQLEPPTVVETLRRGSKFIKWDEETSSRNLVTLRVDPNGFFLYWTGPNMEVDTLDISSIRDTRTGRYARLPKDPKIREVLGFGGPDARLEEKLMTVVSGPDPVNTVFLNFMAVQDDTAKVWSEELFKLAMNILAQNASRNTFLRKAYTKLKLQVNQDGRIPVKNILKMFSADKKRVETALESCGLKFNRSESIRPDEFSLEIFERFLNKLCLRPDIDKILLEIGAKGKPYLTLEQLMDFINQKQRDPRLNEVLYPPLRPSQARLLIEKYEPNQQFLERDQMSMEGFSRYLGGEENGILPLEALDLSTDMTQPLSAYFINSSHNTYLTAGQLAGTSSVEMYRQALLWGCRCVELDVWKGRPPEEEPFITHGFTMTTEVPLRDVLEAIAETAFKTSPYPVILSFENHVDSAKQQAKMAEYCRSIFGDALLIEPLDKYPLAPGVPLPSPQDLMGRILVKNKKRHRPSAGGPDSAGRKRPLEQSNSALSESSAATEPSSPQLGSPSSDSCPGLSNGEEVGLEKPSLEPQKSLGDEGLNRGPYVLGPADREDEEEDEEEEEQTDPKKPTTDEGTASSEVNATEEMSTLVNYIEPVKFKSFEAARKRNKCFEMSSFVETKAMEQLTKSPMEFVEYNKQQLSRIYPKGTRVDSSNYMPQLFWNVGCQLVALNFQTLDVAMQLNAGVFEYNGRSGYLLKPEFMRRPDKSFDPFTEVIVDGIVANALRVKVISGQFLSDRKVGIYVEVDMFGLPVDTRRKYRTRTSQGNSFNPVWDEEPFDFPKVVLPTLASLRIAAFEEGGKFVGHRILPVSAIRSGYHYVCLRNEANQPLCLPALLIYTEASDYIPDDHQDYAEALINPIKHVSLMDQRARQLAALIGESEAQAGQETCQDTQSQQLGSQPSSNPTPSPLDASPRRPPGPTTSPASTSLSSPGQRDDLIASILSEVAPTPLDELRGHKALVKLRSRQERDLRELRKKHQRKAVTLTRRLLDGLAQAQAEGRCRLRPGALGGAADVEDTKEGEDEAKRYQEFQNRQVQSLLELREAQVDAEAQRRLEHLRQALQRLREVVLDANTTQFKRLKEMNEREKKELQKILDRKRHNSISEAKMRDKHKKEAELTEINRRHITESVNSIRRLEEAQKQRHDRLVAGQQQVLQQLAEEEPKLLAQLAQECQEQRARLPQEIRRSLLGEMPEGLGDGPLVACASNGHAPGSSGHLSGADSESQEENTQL
HGIII-sPLA2 inh – human group III sPLA2 inhibitors, primary screen, biochemical, QFRET, BODIPY PC-A2 liposome substrate; QFRET BODIPY PC-A2 liposome hydrolysis, fluorescence; Group 3 secretory phospholipase A2 (Homo sapiens), Q9NZ20; 370,000 tested, 0.56% active; inhibition, % at 12.2 µM;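 active = inhibition above mean plus 3 SD of compounds lying within the high and low control bounds, cut at about 19% in these data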
Numbers stand for hits; – = inactive; · = no result shown.

SMILES | PLC-gamma1 inh | Tb MetRS inh | PLCb3 inh | HGIII-sPLA2 inh
COc1ccccc1NC(=O)c1ccc(C)c(S(=O)(=O)N2CCCCC2)c1 | 12.6 | – | – | –
COC1=CC(=O)c2nc(Cl)ccc2C1=O | 10.0 | – | – | –
O=[N+]([O-])c1cc(/C=N/Nc2nc3ccccc3[nH]2)c(O)cc1O | 47.8 | · | – | –
C#Cc1cccc(OC[C@@H](O)CN2CCC(C(O)(c3ccccc3)c3ccccc3)CC2)c1 | – | · | – | –
CC1CC1C(=O)OCC(=O)Nc1ccc(N=Nc2ccccc2)cc1 (stereo not given) | – | – | – | –
CCOC(=O)NC(=O)C(=CNc1ccccc1C)C(=O)NC(=O)OCC | – | – | – | –
CCc1ccccc1N/C(=N\S(=O)(=O)c1ccccc1)C(F)(F)F | – | – | – | –
O=C(N/N=C/c1cccs1)c1[nH]ncc1Br | 12.4 | – | – | –
COC(=O)[C@]12C[C@H](CC(=O)N3CCCCC3)C(=O)N(Cc3ccco3)C1=C[C@H](COCc1ccccc1)O[C@@H]2C | – | · | – | –
COC(=O)c1ccc(NCc2c(O)ccc(O)c2Br)cc1Cl | 9.8 | – | – | 34.4
CC(C)(C)OC(=O)N(CCc1ccccc1)Cc1cccc(OCc2cccc(NC(=O)c3ccccc3)c2)c1 | 9.9 | – | – | –
CCOC(=O)C1CCN(C(=O)COc2ccc(C(=O)c3ccccc3)cc2)CC1 | – | – | – | –
CS(=O)(=O)N(CC(=O)NCCC1=CCCCC1)C1CCCCC1 | – | – | – | –
Cc1ccc(S(=O)(=O)N2C=C(c3ccccc3)c3ccccc3-c3ccccc32)cc1 | – | · | – | –
Cc1ccc(CNC(=O)[C@H](C)NC(=O)C2CCN(C(=O)[C@@H](N)CC(C)C)CC2)cc1 | – | – | – | 19.5
CN(Cc1ccco1)C(=O)[C@@H](Cc1ccccc1)NC(=O)[C@H]1O[C@@H](n2ccc(=O)[nH]c2=O)[C@H](O)[C@@H]1O | – | · | – | –
COC(=O)[C@@]12CCCCC3=C1N(CCC3)C(=O)[C@H]2CC(=O)NCCCCc1ccccc1 | – | · | – | –
C#CC1(NC(=S)Nc2cccc(OC)c2)CCCCC1 | 10.9 | – | – | –
Nc1cc2nsnc2cc1Br | – | 12.2 | – | –
O=C(c1ccccc1)c1ccccc1 | – | – | 10.7 | –
O=C(c1nc(-c2ccccc2)n(-c2ccccc2)n1)N1CCN(S(=O)(=O)c2ccccc2)CC1 | 10.6 | – | – | –
Cc1ccc(-n2c(SCC(=O)Nc3ccc(S(=O)(=O)Nc4cc(C)nc(C)n4)cc3)nnc2-c2ccc(C(C)(C)C)cc2)cc1 | – | · | – | –
COc1cccc(CNC(=O)[C@H]2CCCN2C(=O)[C@H]2CCCN2C(=O)OC(C)(C)C)c1 | – | · | – | –
CCOC(=O)CNC(=O)CSc1nnc(-c2ccc(C(C)(C)C)cc2)n1-c1ccc(Cl)cc1 | – | · | – | –
Cc1ccccc1S(=O)(=O)N1CCCc2nc(-c3ccc(Br)cc3)ccc21 | – | · | – | –
SMILES | PLC-gamma1 inh | Tb MetRS inh | PLCb3 inh | HGIII-sPLA2 inh
CC(c1ccccc1)n1cc(C(=O)N2CCCC2)nn1 (stereo not given) | – | · | – | –
CN1CCCCC(NC(=O)c2cccc([N+](=O)[O-])c2)C1=O (stereo not given) | – | · | – | –
CCN1CCN(C(CNS(=O)(=O)c2ccc(Cl)cc2)c2cccnc2)CC1 (stereo not given) | 11.6 | – | – | –
O=C(Nc1nnc(Cc2ccccc2)s1)Nc1ccccc1F | 12.0 | – | – | –
O=C(NCc1ccccc1)[C@@H]1CCCN1C(=O)[C@H]1CCCN1C(=O)c1cccs1 | – | · | 10.7 | –
O=C(Cc1ccccc1)Nc1ccc(N2CCOCC2)cc1 | – | – | – | –
O=C(NC1CCCCN(Cc2cccc(C(F)(F)F)c2)C1=O)c1ccc(Cl)cc1 (stereo not given) | – | · | – | –
O=C(CN1CCN(C(c2ccccc2)c2ccccc2)CC1)Nc1ccc(N2CCOCC2)cc1 | – | – | – | –
COC(=O)C1CN(Cc2cn(Cc3ccc(C)cc3)nn2)CCS(=O)(=O)N1Cc1ccc(OC)cc1 (stereo not given) | – | · | – | –
COC(=O)C1=C(N)Oc2cc(C)n(CC3CCCO3)c(=O)c2C1c1ccc(Cl)c(Cl)c1 (stereo not given) | – | 38.4 | – | –
COc1ccc(C(C(=O)NC2CCCCC2)N(C(=O)c2sc(C)nc2C)c2ccccc2)cc1 (stereo not given) | – | – | – | –
Cc1ccc(C)c(OCC(=O)Nc2ccc3c(c2)OCO3)c1C | 11.6 | – | – | –
CC1=C2NC(N)=[N+](Cc3ccccc3)CC2n2c(=O)n(-c3ccccc3)c(=O)n2C1 (stereo not given) | – | · | – | –
CC(=O)OC12CCCN(C1)/C(=C/c1cccc(N(C)C)c1)C2 (stereo not given) | – | · | – | –
CC(C)CC(=O)N1CCN(c2ccc([N+](=O)[O-])c(NCc3ccccc3)c2)CC1 | 12.9 | – | – | –
CN(C)c1ccc(N=Nc2nc3ccccc3n2C)cc1 | – | – | – | 32.4
O=C(NCc1n[nH]c(=S)n1Cc1ccccc1)c1ccccc1 | – | – | – | –
O=C1C2C(C(=O)N1/N=C/c1cc([N+](=O)[O-])c(O)cc1O)C1C=CC2C12CC2 (stereo not given) | 28.9 | – | – | –
Cc1ccc(-c2nnc(NCc3nc4ccccc4[nH]3)c3ccccc23)cc1S(=O)(=O)N1CCOCC1 | · | 12.0 | · | ·
CC(C)NC(=O)CCc1nnc(Cc2cccc(C(F)(F)F)c2)o1 | – | – | – | –
CC(C)(C)OC(=O)[C@H](Cc1ccccc1)NC(=O)c1nc[nH]c1C(=O)N[C@@H](CCCCN)C(=O)OC(C)(C)C | – | – | – | –
Cc1cccc(Cl)c1NC(=O)N(C)c1ccccc1 | 11.7 | · | – | –
Cn1cc(-c2csc(C(C)(O)c3cccc(F)c3)n2)cn1 (stereo not given) | 10.1 | – | – | –
CCOC(=O)[C@]12CCCC=C1N(Cc1ccc(OC)cc1)C(=O)[C@@H]2CC(=O)NCCc1ccccc1OC | – | · | – | –
Fc1ccccc1/C=N/Nc1ncnc2nc[nH]c12 | 9.8 | – | – | –
SMILES | PLC-gamma1 inh | Tb MetRS inh | PLCb3 inh | HGIII-sPLA2 inh
N#Cc1ccc(Cn2ccc3ccc(-c4ccc5ccn(C(=O)C6CCCCC6)c5c4)cc32)cc1 | – | · | – | –
NC(c1csc(Nc2nncc3ccccc23)n1)c1ccccc1Cl (stereo not given) | – | – | – | –
NC(=O)CN1C(=O)C2C3CCC(C3)C2C1=O (stereo not given) | – | – | – | –
CCN(CC)CCCNC(=S)Nc1ccc(Br)cc1 | – | – | – | –
O=c1[nH]c(Nc2ccc(F)cc2)cc2ccccc12 | – | 16.8 | – | –
Cc1ccccc1Nc1cc2ccccc2c(=O)[nH]1 | · | 12.7 | · | ·
O=C(Nc1ccccc1)Nc1nnc(Cc2ccccc2F)s1 | – | – | – | –
COc1ccc(C(C(=O)NC2CCCCC2)N(C(=O)c2sc(C)nc2C)c2ccccc2C)cc1 (stereo not given) | 9.9 | – | – | –
CC1CCCC(NC(=O)CSC2=Nc3ccccc3C3CC=NN23)C1C (stereo not given) | – | – | – | –
COc1ccc(CCNC(=O)Cn2nnc(-c3ccccc3F)n2)cc1OC | 9.9 | – | – | –
O=C(c1cccc2ccccc12)N1CCC(N2CCN(c3ccccc3)CC2)CC1 | 14.6 | – | – | –
CN(CCC(=O)Nc1ccc(Br)cc1)Cc1ccccc1 | · | 24.7 | · | ·

Screening data from PubChem BioAssay.
